Eight compounds from ChEMBL document CHEMBL1165965, “Synthesis and structure-activity relationships of 1,2,3,4-tetrahydropyrido[2,3-b]pyrazines as potent and selective inhibitors of the anaplastic lymphoma kinase” (Bioorg Med Chem, 2010) can be followed below.

Broadly, the inhibition is the change of the read-out against control, counted positive when it falls. A low value points to little suppression.

Where only a bound is given, the exact number is not on record here.

Test [1] deals with Serine/threonine-protein kinase B-raf (Homo sapiens), P15056 [V600E]. Briefly: Inhibition of BRAF V600E mutant at 1 uM. Summed up: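 Ambit KINOMEscan screen at a single concentration across a 250–400 kinase panel, recorded as percent inhibition. Selectivity was expressed as S(90), the fraction of kinases inhibited >90%.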
Chain of Serine/threonine-protein kinase B-raf (Homo sapiens), P15056 [V600E] (P15056 whole entry V600E, the tested form may be a part): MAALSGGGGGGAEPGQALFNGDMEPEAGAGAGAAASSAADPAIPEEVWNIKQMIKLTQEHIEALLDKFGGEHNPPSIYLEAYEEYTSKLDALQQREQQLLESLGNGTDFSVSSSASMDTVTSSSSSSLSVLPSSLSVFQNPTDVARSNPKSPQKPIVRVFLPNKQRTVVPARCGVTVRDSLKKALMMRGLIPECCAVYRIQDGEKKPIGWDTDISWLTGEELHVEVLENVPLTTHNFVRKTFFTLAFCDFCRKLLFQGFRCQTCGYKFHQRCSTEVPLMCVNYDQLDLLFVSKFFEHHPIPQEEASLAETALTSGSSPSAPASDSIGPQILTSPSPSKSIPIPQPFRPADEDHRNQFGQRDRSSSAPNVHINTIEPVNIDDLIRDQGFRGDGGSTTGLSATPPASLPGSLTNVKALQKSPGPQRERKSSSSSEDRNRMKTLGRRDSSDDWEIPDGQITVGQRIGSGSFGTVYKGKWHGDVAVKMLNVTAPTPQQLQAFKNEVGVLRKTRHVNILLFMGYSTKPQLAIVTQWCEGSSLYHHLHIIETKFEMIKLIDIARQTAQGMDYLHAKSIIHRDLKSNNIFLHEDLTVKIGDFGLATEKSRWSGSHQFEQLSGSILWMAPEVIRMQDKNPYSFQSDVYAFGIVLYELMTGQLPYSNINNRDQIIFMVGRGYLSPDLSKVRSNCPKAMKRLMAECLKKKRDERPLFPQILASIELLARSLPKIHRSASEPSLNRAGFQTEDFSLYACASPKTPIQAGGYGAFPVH
In test [2] the target is Ribosomal protein S6 kinase alpha-2 (Homo sapiens) (UniProt Q15349). The experiment in a line: Inhibition of RPS6KA2 C-terminal domain2 at 1 uM.
Test [3] deals with Ephrin type-A receptor 4 (Homo sapiens) (UniProt P54764). The experiment in a line: Inhibition of EPHA4 at 1 uM. The gist of the method: (§1)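 Single-concentration screen using Ambit Bioscience KINOMEscan technology across a panel of 250–400 kinases. Per-kinase inhibition from this screen was summarized as S(90), the fraction of kinases inhibited by more than 90%.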
In test [4] the target is Phosphatidylinositol 4,5-bisphosphate 3-kinase catalytic subunit alpha isoform (Homo sapiens) (UniProt P42336). The experiment in a line: Inhibition of PIK3CA at 1 uM.
Chain of Phosphatidylinositol 4,5-bisphosphate 3-kinase catalytic subunit alpha isoform (Homo sapiens) (P42336 whole entry, canonical isoform): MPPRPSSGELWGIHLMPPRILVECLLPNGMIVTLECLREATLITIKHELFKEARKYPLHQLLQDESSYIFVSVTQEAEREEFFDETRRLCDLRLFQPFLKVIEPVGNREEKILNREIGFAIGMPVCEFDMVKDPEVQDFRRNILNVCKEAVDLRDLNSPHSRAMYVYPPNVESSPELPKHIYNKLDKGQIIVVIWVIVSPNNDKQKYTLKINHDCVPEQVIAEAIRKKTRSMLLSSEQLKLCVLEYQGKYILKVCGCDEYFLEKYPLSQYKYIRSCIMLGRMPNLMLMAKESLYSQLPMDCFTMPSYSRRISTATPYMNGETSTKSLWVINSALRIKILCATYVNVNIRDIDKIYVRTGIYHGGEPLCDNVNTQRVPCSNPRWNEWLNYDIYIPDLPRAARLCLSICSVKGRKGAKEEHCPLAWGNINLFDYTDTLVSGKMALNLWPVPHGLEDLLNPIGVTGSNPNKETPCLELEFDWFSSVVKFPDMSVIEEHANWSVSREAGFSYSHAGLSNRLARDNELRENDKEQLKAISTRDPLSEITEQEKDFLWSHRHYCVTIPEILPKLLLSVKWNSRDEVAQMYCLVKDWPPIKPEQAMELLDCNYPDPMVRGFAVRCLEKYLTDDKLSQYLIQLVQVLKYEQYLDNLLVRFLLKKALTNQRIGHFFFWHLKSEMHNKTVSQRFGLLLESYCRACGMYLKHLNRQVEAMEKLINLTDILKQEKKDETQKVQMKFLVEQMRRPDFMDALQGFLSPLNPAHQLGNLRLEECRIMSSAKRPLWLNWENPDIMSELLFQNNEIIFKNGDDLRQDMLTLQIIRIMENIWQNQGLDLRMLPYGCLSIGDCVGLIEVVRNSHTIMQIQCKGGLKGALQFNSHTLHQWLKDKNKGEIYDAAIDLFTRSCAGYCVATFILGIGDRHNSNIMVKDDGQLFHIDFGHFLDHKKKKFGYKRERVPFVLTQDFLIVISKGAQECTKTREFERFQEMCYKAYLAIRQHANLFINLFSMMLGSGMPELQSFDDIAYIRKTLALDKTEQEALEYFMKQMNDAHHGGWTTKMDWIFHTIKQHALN
In test [5] the target is Dual specificity testis-specific protein kinase 1 (Homo sapiens) (UniProt Q15569). The experiment in a line: Inhibition of TESK1 at 1 uM.
For test [6], the system named is eIF-2-alpha kinase GCN2 (Homo sapiens), Q9P2K8 [S808G]. Briefly: Inhibition of GCN2 domian 2 S808G mutant at 1 uM. Summed up:
(§2)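 Single-concentration screen on the Ambit KINOMEscan platform, run against a panel of 250–400 kinases. Per-kinase inhibition was also summarized as S(90), the fraction of kinases inhibited by more than 90%.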

Test [7] addresses Epidermal growth factor receptor (Homo sapiens) (UniProt P00533). The experiment in a line: Inhibition of EGFR at 1 uM. Summed up: as §1
The target of test [8] is Homeodomain-interacting protein kinase 1 (Homo sapiens) (UniProt Q86Z02). The experiment in a line: Inhibition of HIPK1 at 1 uM. Summed up: as §2
Chain of Homeodomain-interacting protein kinase 1 (Homo sapiens) (Q86Z02 whole entry, looked up, the tested form may be a part): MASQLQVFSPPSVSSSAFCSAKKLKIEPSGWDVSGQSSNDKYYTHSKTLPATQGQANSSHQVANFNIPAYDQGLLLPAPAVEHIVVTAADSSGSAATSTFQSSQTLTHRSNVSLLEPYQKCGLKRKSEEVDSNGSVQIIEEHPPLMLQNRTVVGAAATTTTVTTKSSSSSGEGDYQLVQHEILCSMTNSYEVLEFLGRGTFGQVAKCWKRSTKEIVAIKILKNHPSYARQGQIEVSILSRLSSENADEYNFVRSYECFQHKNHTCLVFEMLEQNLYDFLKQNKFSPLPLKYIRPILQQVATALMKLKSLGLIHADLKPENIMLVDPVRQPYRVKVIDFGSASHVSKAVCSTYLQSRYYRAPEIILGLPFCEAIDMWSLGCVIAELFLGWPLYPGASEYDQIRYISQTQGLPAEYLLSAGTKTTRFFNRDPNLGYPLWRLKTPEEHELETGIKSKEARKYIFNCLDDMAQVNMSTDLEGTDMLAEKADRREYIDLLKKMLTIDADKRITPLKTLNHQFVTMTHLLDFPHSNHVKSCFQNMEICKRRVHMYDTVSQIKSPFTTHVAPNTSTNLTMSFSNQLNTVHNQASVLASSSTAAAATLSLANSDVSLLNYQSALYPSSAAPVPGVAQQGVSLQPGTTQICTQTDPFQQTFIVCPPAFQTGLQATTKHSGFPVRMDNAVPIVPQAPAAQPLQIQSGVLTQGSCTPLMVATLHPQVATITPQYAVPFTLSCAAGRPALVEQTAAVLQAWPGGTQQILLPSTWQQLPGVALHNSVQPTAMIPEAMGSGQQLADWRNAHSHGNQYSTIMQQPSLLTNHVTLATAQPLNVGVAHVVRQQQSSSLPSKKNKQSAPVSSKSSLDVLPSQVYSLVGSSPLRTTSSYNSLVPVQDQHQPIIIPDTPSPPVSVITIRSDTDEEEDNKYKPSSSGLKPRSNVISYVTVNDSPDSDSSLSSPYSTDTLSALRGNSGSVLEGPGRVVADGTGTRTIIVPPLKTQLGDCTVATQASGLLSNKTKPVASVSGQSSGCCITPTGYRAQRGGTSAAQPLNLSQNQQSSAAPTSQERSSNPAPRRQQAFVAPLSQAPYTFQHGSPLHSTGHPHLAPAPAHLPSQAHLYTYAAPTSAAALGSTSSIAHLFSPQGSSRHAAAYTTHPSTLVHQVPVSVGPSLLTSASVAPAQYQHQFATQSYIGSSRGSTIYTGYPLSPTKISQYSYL
Test [9] addresses Ribosomal protein S6 kinase alpha-5 (Homo sapiens) (UniProt O75582). Briefly: Inhibition of RPS6KA5 N-terminal domain1 at 1 uM.
For test [10], the target named is Death-associated protein kinase 3 (Homo sapiens) (UniProt O43293). Briefly: Inhibition of DAPK3 at 1 uM. The gist of the method: as §1
Test [11] deals with MAP/microtubule affinity-regulating kinase 3 (Homo sapiens) (UniProt P27448). The experiment in a line: Inhibition of MARK3 at 1 uM. Summed up:
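Kinase-panel screen using KINOMEscan technology, with 250–400 kinases per panel. Each compound was tested at a single concentration, and inhibition of each kinase was recorded. Selectivity was summarised as S(90), the fraction of kinases inhibited by more than 90%.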

Test [12] deals with Serine/threonine-protein kinase 32C (Homo sapiens) (UniProt Q86UX6). The experiment in a line: Inhibition of YANK3 at 1 uM.
Chain of Serine/threonine-protein kinase 32C (Homo sapiens) (Q86UX6 whole entry): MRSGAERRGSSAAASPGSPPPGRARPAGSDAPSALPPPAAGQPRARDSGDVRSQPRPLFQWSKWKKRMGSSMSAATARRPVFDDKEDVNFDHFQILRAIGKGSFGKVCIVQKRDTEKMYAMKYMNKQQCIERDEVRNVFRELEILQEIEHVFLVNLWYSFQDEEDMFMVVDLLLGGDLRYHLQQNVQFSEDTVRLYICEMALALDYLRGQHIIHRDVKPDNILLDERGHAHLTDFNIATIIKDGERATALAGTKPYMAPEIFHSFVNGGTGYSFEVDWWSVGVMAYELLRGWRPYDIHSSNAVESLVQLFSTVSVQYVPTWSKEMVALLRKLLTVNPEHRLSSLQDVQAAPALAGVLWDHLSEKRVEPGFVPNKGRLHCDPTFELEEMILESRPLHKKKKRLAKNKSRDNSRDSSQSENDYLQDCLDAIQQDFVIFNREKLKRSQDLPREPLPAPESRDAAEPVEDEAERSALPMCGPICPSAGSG
Test [13] concerns the target Tyrosine-protein kinase CSK (Homo sapiens) (UniProt P41240). The experiment in a line: Inhibition of CSK at 1 uM. Summed up:
as §1

Test [14] deals with Serine/threonine-protein kinase PLK3 (Homo sapiens) (UniProt Q9H4B4). Briefly: Inhibition of PLK3 at 1 uM.
Chain of Serine/threonine-protein kinase PLK3 (Homo sapiens) (Q9H4B4 whole entry, looked up): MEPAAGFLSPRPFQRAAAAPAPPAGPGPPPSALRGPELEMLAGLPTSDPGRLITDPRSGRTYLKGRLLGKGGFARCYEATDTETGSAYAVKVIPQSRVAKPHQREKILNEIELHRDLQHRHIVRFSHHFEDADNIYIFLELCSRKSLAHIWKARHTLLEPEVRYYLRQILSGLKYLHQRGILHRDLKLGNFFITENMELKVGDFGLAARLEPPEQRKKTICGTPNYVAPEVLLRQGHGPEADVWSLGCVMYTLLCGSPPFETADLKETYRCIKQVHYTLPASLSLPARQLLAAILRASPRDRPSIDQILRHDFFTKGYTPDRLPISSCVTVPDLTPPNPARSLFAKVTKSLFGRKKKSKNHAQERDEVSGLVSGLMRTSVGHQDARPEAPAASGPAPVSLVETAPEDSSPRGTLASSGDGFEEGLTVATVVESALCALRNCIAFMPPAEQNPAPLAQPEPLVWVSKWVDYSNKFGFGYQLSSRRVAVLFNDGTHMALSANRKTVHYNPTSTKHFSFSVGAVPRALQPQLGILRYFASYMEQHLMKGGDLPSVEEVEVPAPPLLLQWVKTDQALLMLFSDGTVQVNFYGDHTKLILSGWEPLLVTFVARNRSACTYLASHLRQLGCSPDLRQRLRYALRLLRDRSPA
Test [15] has as its target Citron Rho-interacting kinase (Homo sapiens) (UniProt O14578). Briefly: Inhibition of CIT at 1 uM.
For test [16], the target named is Cyclin-dependent kinase 3 (Homo sapiens) (UniProt Q00526). Briefly: Inhibition of CDK3 at 1 uM.
In test [17] the target is T1, Mitogen-activated protein kinase 15 (Homo sapiens) (UniProt Q8TD08).
T1 sequence (whole entry): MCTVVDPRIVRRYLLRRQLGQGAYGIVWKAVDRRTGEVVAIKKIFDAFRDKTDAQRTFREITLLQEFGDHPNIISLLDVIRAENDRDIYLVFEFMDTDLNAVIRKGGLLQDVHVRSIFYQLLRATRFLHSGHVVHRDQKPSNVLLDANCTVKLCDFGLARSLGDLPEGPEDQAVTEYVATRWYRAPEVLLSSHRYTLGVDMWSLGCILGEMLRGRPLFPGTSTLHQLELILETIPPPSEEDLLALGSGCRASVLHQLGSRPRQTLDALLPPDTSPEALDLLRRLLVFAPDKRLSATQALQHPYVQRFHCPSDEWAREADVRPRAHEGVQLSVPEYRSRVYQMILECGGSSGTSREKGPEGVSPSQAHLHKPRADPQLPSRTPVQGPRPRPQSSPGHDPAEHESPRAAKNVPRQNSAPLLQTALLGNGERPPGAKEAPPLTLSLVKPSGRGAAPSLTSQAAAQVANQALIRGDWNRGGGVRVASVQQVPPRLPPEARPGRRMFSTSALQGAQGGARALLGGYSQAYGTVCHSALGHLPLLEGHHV
The experiment in a line: Inhibition of ERK8 at 1 uM.

Test [18] addresses Phosphatidylinositol 4-phosphate 3-kinase C2 domain-containing subunit beta (Homo sapiens) (UniProt O00750). The experiment in a line: Inhibition of PIK3C2B at 1 uM.
Test [19] concerns the target T2, Serine/threonine-protein kinase Nek5 (Homo sapiens) (UniProt Q6P3R8).
T2 sequence (whole entry): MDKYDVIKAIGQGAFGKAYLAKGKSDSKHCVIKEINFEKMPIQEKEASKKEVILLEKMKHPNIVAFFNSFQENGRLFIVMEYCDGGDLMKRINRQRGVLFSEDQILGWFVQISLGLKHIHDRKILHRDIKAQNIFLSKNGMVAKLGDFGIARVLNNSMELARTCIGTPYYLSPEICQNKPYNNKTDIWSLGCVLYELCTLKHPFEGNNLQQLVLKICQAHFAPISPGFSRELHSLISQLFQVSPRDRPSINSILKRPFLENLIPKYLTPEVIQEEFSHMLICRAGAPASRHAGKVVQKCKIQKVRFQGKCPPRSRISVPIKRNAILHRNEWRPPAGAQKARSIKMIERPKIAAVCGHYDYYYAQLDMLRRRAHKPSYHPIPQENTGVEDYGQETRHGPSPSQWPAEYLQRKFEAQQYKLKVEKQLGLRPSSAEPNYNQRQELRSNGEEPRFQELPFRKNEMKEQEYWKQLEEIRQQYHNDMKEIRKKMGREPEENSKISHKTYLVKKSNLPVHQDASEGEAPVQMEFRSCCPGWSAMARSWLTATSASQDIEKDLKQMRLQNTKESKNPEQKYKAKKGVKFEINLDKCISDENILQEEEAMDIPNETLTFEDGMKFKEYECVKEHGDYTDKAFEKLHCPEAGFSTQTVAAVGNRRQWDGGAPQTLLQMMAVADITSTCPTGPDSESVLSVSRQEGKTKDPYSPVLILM
Briefly: Inhibition of NEK5 at 1 uM.

Chain of Ribosomal protein S6 kinase alpha-5 (Homo sapiens) (O75582 whole entry, looked up, the tested form may be a part): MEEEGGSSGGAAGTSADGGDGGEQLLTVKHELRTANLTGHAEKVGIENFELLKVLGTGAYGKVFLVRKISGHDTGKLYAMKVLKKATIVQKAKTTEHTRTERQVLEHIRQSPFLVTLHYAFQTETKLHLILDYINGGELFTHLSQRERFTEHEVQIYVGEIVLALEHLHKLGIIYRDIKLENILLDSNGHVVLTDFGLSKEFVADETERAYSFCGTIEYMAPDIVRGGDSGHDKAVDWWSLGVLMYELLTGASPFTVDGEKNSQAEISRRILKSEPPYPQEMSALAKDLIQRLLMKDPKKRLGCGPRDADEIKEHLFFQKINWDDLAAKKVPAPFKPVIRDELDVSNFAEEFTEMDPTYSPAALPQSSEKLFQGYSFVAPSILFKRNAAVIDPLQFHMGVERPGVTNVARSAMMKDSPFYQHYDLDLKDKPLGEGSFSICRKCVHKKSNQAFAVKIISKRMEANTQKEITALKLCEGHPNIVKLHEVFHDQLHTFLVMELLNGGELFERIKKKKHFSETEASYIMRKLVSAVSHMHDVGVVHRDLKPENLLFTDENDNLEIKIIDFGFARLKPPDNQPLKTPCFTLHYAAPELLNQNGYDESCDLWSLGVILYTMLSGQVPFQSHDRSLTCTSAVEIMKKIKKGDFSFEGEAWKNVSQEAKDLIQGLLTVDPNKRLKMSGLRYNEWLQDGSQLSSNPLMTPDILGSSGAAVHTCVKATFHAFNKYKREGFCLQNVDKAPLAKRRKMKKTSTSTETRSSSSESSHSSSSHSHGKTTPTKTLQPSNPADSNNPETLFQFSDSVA

As to `O=C(c1ccc(-c2cnc3c(c2)N(Cc2cc(Cl)ccc2C(F)(F)F)CCN3)cc1)N1CCCCC1`, the inhibition in test [1], in test [2], in test [3], in [4], in [5] and in test [6] was less than 50% in each case. Besides, the inhibition in [7], in test [8], in test [9], in [10], in [11] and in test [12] was less than 50% in each case. Moreover, the inhibition in test [13] and in test [14] was less than 50% in each case.

Regarding `CN1CCN(c2ccc(-c3cnc4c(c3)N(Cc3c(F)ccc(F)c3Cl)CCN4)cn2)CC1`, the inhibition in [1], in [2], in test [3], in test [4], in test [15] and in test [5] was less than 50% in each case. Besides, the inhibition was less than 50% in [16]; less than 50% in test [17]; less than 50% in [6]; less than 50% in test [7]; 70% in test [8]; less than 50% in [9]. For the same compound, the inhibition in test [10], in test [11], in test [12], in [18], in test [13] and in test [14] was less than 50% throughout. This compound also registered an inhibition in [19] of less than 50%.

As for `COC1CCN(C(=O)c2ccc(-c3cnc4c(c3)N(Cc3cc(Cl)ccc3C(F)(F)F)CCN4)cc2)CC1`, the inhibition in test [1], in [2], in test [3], in [4], in test [5] and in test [6] was less than 50% in each case. The inhibition in [7], in test [8], in [9], in [10], in [11] and in test [12] was less than 50% in each case. Also, the inhibition in test [13] and in test [14] was less than 50% each time.

Regarding `O=C(O)c1ccc(-c2cnc3c(c2)N(Cc2cc(Cl)ccc2C(F)(F)F)CCN3)cc1`, the inhibition in test [1], in test [2], in test [3], in [4], in [5] and in [6] was less than 50% throughout. Besides, the inhibition in test [7], in test [8], in [9], in test [10], in test [11] and in test [12] was less than 50% throughout. The inhibition in [13] and in [14] was less than 50% throughout.

Regarding `FC(F)(F)c1ccc(Cl)cc1CN1CCNc2ncc(-c3ccnc(N4CCNCC4)c3)cc21`, the inhibition in test [1], in test [2], in [3], in [4], in test [15] and in test [5] was less than 50% in each case. The inhibition in test [16], in [17], in [6], in test [7], in test [8] and in test [9] was less than 50% each time. Besides, the inhibition in [10], in test [11], in [12], in test [18], in [13] and in test [14] was less than 50% each time. The inhibition in test [19] was less than 50%.

Take `CN1CCN(c2ccc(-c3cnc4c(c3)N(Cc3cc(Cl)ccc3Cl)CCN4)cn2)CC1`: the inhibition in test [1], in test [2], in [3], in test [4], in [15] and in [5] was less than 50% throughout. Besides, the inhibition in test [16], in test [17], in test [6], in [7], in [8] and in [9] was less than 50% each time. Besides, the inhibition in test [10], in test [11], in test [12], in test [18], in [13] and in test [14] was less than 50% throughout. The inhibition in test [19] is less than 50%.

For the compound `O=C(c1ccc(-c2cnc3c(c2)N(Cc2cc(Cl)ccc2C(F)(F)F)CCN3)cc1)N1CCC(N2CCCC2)CC1`, the inhibition in [1] is less than 50%; in test [2], less than 50%; in [3], less than 50%; in test [4] it was less than 50%; in [5] it was 88.5%; in test [6], less than 50%. Besides, the inhibition in test [7], in [8], in test [9], in [10], in test [11] and in test [12] was less than 50% in each case. In addition, the inhibition in [13] and in test [14] was less than 50% in each case.

As for `CN1CCN(c2ccc(-c3cnc4c(c3)N(Cc3cc(Cl)ccc3C(F)(F)F)CCN4)cn2)CC1`, the inhibition in test [1], in [2], in test [3], in test [4], in test [15] and in [5] was less than 50% each time. Besides, the inhibition in test [16], in [17], in test [6], in [7], in test [8] and in test [9] was less than 50% in each case. In addition, the inhibition in test [10], in test [11], in test [12], in test [18], in test [13] and in [14] was less than 50% in each case. The same compound gave an inhibition in test [19] of less than 50%.
